Data on 167 variants can be found in the RNAGym collection of RNA variant scans (doi:10.1126/science.aae0568).

Variants at the floor of the assay were thinned out.

B1: tRNA (parent)
chain: GUUCCGUUGGCGUAAUGGUAACGCGUCUCCCUCCUAAGGAGAAGACUGCGGGUUCGAGUCCCGUACGGAACG

Variants of B1 are the subject of the data set. As to the kind of experiment: yeast fitness relative to wild type (ratio to wild type); higher = fitter; tRNA-Arg(CCU), competitive growth, 37 C, YPD. The procedure, abridged: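 Gene amplicons from the start population and from each of six end populations were read by 100-nucleotide paired-end sequencing. Those end populations came from pooled Saccharomyces cerevisiae strains carrying tRNA-Arg(CCU) gene variants at the native locus, competed in YPD at 37°C for 24 hours. Fitness relative to wild type was worked out from changes in genotype frequencies. Genotypes needed ≥ 100 starting reads, and estimates < 0.5 were set to 0.5.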
For the variant G23C C30G C62U, the yeast fitness is at most 0.5. In the case of C24G A36C A65G A70C, the yeast fitness was at most 0.5. The value for C24A G52C A57C was 0.561; that for G23C C27G U53C C61A G68A was at most 0.5. The value for G23C C30G A70G was at most 0.5; that for G23C C34A A36C A37C A40C G67U was at most 0.5. As to C24A C31G G51C C55U G58C, the yeast fitness is at most 0.5. Take C24A C29G U35A A57U: the yeast fitness turned out to be 0.515. On to G23C C31G G44C U47A C66U A69C, for which the yeast fitness is at most 0.5. As for G23C U32A C49U, the figure is at most 0.5; as for C24A U54A, 0.634. As for G23C C49G A70C, the figure is at most 0.5.

As to C24A C27U C29G G44C G68C, the yeast fitness was at most 0.5. For C24A C30U C62U, the yeast fitness came out at 0.511.

Take C24A A43U G48A: the yeast fitness is at most 0.5.

Consider C24A A43U G48C, for which the yeast fitness was at most 0.5. Take C24A U32C C61G: the yeast fitness is at most 0.5. The value for C24A U26A A43U C55A C66U was at most 0.5. As for G23C G38C G52C G58A, the figure is at most 0.5; as for C24A C31A A43U C55U, 0.674; as for G23C C31A, 0.633.

For the variant G23C C31G, the yeast fitness was found to be 0.654. Take G23C C29A C49U: the yeast fitness is 0.596. As for C24A C46G U59C C62G, the figure is 0.617; as for C24A C46G U59C C62U, at most 0.5; as for G23C C55G C60A, at most 0.5.

Regarding G23C G25A C30G A65C, the yeast fitness is at most 0.5. The value for C24A A57C was at most 0.5; that for C24A A57G was 0.601. The value for C24A C27G C29G G52C was 0.996. The value for G23C C29A G38A was at most 0.5; that for C24A C46U was 1.1; that for C24A C46A was 1.01. Regarding C24A A43G G52A G58A, the yeast fitness was at most 0.5.

Turning to C24A C31U A42C, the yeast fitness stood at 0.529. With C24A C27A U28A C49U C55A, the yeast fitness was at most 0.5. With G23C C29A A45U, the yeast fitness is at most 0.5.

Consider G23C C34U A36U, for which the yeast fitness is at most 0.5.

Consider C24A U47A A70U, for which the yeast fitness is at most 0.5. For the variant G23C U32C A45U, the yeast fitness was determined as 0.605. The value for C24A A37G C55U C60G was at most 0.5; that for G23C C27U was 0.726; that for C24A G25A U47C was at most 0.5. As for C24A A36C A40G, the figure is 0.789; as for C24A C27U U28G, 0.511.

C24A C31G C66A: the yeast fitness is at most 0.5. As for G23C C46A G56A C62U, the figure is 0.758; as for C24A A37G A57G G63A A65G, at most 0.5; as for C24A A40G C49A A65C, at most 0.5.

Turning to G23C C29G A43U G50A, the yeast fitness is 0.702. The value for G23U U28G was 0.552.

Consider C24A C33A C46U G67U, for which the yeast fitness was at most 0.5. The value for C24A C34U G52A was at most 0.5; that for C24A A69C was 0.724. With C24A A69U, the yeast fitness was 0.752.

For C24A A43G A65C, the yeast fitness was at most 0.5.

For C24A G58A A70G, the yeast fitness was 0.574. The value for C24A C31U A42C G50A was at most 0.5; that for C24A G41A was 0.738; that for C24A C49A was 0.577. As for C24A C49A C61G, the figure is at most 0.5. The value for C24A A43C A65G was at most 0.5.

Take C24A C29G A45G U54A: the yeast fitness is at most 0.5.

Take C24A C27A U28A A70U: the yeast fitness was at most 0.5. The value for C24G A36C A37G A70C was at most 0.5. The value for G23C C31A C49A was 0.758; that for C24A C27G C29G was 0.639; that for G23C G50C G63C G67A was 0.64.

As to G23C U59A, the yeast fitness worked out at 0.704.

Take G23C U59G C60G: the yeast fitness was at most 0.5.

Turning to C24A G25A U47C G52C, the yeast fitness was at most 0.5. As for C24A A36G A43G A57G, the figure is at most 0.5; as for G23C C33A A36U, 0.529; as for G23C G48C A69U, at most 0.5. As for C24A A42U G44A, the figure is 0.581; as for G23C G68C, 0.697.

Regarding G23U G63A, the yeast fitness came to 0.609. As for C24A G39C A42G, the figure is at most 0.5; as for C24A C29U, 0.643. As for C24A C29G A43C C60U, the figure is 0.648. Regarding G23C U54C U64A G68A, the yeast fitness was at most 0.5. The value for C24A A70C was 0.8; that for G23C C33G C46A was 0.53. The value for C24A C31A C33A C60A was at most 0.5; that for C24A C46A A70C was 0.851; that for C24A U47A was 0.619. The value for C24A C34U A40C G68C was at most 0.5. Consider G23C C49U C55G, for which the yeast fitness is at most 0.5. The value for C24A C55G was 0.545; that for G23C C34U A36U C49A C66U was at most 0.5; that for G23C C30A was 0.6. Turning to C24A A45G C66U, the yeast fitness is at most 0.5.

Consider G23C C62G C66A, for which the yeast fitness is at most 0.5. For C24A C27U C30U G52C, the yeast fitness amounted to 0.596.

In the case of G23C C49U, the yeast fitness was determined as 0.71. The value for G23C U32A A69C was at most 0.5; that for C24A A36G A37G A69C was at most 0.5; that for C24A A36G A37G A69U was at most 0.5. The value for C24A C62G was 0.706. As for C24A C62U, the figure is 0.724; as for G23C C30G G67A, at most 0.5; as for C24A C31U A42C A65C, at most 0.5.

G23C C31G A40U G51A: the yeast fitness stood at 0.656. The value for G23C C29A G38A A57G was at most 0.5; that for C24A C30U A57U C62A was at most 0.5. G23C C29U: the yeast fitness was 0.604. The value for G23C C29A was 0.548; that for C24A A45G U54C C62U was at most 0.5; that for C24A G56C was 0.626. On to G23C C29A G44A, for which the yeast fitness worked out at 0.608. The value for C24A U53C was 0.598; that for C24A C31U G38A G58C was at most 0.5; that for C24A A36U C61A was 0.509. For the variant C24A U26G A43C, the yeast fitness came out at 0.516. The value for C24A U28C G56A was at most 0.5; that for C24A C27U U54C U59C G68U was at most 0.5.

In the case of C24A C27U C29G G44C U59C G67A, the yeast fitness was at most 0.5.

As to C24A C29G U35A A43C, the yeast fitness worked out at 0.929. For the variant G23U G38C A57G, the yeast fitness was at most 0.5. The value for C24A C31G G51C C55U G58C A70U was at most 0.5.

Take C24A C27U: the yeast fitness is 0.702. Turning to C24A C27G, the yeast fitness is 0.571.

In the case of G23C C60G G68C, the yeast fitness is at most 0.5. Consider G23C C61U, for which the yeast fitness is 0.703. The value for G23C C61G was 0.587; that for G23C C61A was at most 0.5; that for C24A C30U A36G C46A was 0.579. As for C24A A42G C49U U59G C62A, the figure is 0.547; as for C24A U59G C66U A70C, 0.529.

As to C24A A36C A37C C46U C62G, the yeast fitness is at most 0.5.

In the case of C24A C31U C55A C60A, the yeast fitness was at most 0.5. The value for G23C G52C was 0.523; that for G23C G52A was at most 0.5. The value for C24A C29G U35G A36C was at most 0.5; that for G23C C33G A42U C66A was 0.643. As to G23C U28G A42U U59A, the yeast fitness was at most 0.5.

With C24A A36C G48C G52C, the yeast fitness is at most 0.5. As to C24A U26G A43C C62G G63A C66G, the yeast fitness is 0.514.

G23C C29G C33U C46U C55U: the yeast fitness was at most 0.5. In the case of C24A A36U C61U G67U, the yeast fitness is 0.608. As for G23C C31G A40U G51A A57C, the figure is at most 0.5; as for C24A C30U U64G, at most 0.5. As for C24A C31A C55A, the figure is at most 0.5; as for G23U A40G G63A, at most 0.5. Regarding G23C C62U, the yeast fitness is 0.743. With G23C C62A, the yeast fitness turned out to be 0.541. The value for G23C C30A C46A was at most 0.5; that for G23C C55U was at most 0.5; that for G23C C27G C61U C66U was at most 0.5. As for C24A C29G C30G C49U, the figure is at most 0.5; as for C24A U28C U64C C66U, at most 0.5; as for G23C U32A C49A U54G, at most 0.5. As for G23C C31G G38C, the figure is at most 0.5. In the case of G23C G56A A57G, the yeast fitness was at most 0.5. As for G23C C46U, the figure is 0.568. As for G23C C27G C31U, the yeast fitness was at most 0.5. Turning to G23C U28A G39A G48A C61G C66G, the yeast fitness was at most 0.5. On to G23C G48A, for which the yeast fitness stood at 0.668. As for G23C G48C, the figure is 0.686. As for G23C C31A A36U A70C, the figure is 0.557; as for C24A A42U, 0.659; as for C24A C31G G38C, at most 0.5. The value for C24A A37G A57C was at most 0.5; that for G23U C33G G58C was at most 0.5.

As to C24A G39C, the yeast fitness is 0.705. In the case of C24A G41C G48A, the yeast fitness turned out to be 0.625. C24A U32C: the yeast fitness amounted to 0.612.
